From PubChem BioAssay
IDH1 R132H inh: blocks human IDH1 R132H reductase activity; O75874; diaphorase/resazurin fluorescence, 60 min; inhibition, % at 10 µM; 0.18% of 70,000 active; in the data active = inhibition above about 34%; inconclusive = no clear call, values can overlap the other calls; inactive = below about 11%
Target sequence (O75874 whole entry R132H): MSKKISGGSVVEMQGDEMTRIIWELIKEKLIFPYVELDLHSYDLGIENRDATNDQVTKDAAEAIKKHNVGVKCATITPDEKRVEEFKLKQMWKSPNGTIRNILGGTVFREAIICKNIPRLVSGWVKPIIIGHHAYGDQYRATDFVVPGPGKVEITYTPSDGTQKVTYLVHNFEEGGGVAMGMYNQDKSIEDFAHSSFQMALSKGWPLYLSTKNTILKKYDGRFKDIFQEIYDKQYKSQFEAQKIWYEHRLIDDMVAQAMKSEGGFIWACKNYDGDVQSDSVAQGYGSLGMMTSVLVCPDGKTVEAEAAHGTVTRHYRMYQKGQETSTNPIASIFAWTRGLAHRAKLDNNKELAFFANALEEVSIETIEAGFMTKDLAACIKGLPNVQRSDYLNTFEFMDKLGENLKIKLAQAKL
T cruzi growth-1: T. cruzi proliferation inhibition | inhibition, % at 8.34 µM | T. cruzi beta-gal in NIH3T3, GalScreen luminescence, 90 h | 5.9% of 77,000 active;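 active = mean inhibition above about 93%, with at least 55% of replicates each passing it, limit read from the data, passing the limit was not always enough; inconclusive = only one of those two conditions holds; inactive = neither condition holds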
KDM4C inh: blocks human GASC-1 (KDM4C) demethylase activity. Q9H3R0. GST-KDM4C 2-372, H3K9me3 peptide, LANCE TR-FRET. inhibition, % at 12.5 µM. 0.15% of 96,000 active. AID 720574;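 active = mean replicate inhibition above about 25%, with at least 55% of replicates also reaching it, limit read from the data, passing the limit was not always enough; inconclusive = only one of those two conditions met; inactive = neither condition met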
Target sequence (Q9H3R0 2-372 limits assumed): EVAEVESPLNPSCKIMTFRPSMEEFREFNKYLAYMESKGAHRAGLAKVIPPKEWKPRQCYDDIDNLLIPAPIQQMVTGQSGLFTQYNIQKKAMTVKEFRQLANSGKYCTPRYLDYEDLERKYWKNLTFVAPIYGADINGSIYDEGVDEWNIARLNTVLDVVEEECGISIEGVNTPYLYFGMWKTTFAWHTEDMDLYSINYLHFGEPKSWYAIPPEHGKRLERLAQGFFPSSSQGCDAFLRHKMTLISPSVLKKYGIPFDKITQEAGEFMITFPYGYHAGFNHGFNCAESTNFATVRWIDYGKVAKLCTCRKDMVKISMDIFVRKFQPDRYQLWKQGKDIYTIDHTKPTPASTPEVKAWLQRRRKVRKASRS
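System: N-terminal GST-fused human GASC-1 (KDM4C) fragment, residues 2-372 / Amount: 10 nM GST-KDM4C in enzyme reaction / Also added: H3K9me3 peptide with Fe(II)/2OG / Times: 30 min demethylation and 1 h detection at room temperature / Signal: LANCE TR-FRET / Read-out basis: Fall in 671/618 emission ratio as inhibition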
T cruzi growth-2: inhibitors of T. cruzi proliferation; shares compounds with T cruzi growth-1; T. cruzi beta-gal in NIH3T3, GalScreen luminescence, 90 h; inhibition, % at 8.35 µM; 72% of 5,600 active; AID 651739;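 active = mean replicate inhibition above about 95% and at least 55% of replicates individually reaching it, limit read from the data; inconclusive = only one of the two criteria is met; inactive = neither criterion is met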
T cruzi growth-3: inhibitors of T. cruzi proliferation; shares compounds with T cruzi growth-1; T. cruzi beta-gal in NIH3T3, GalScreen luminescence, 90 h; inhibition, % at 2.09 µM; 21% of 5,600 active;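 active = mean inhibition above about 95%, with at least 55% of replicates also reaching it, limit read from the data; inconclusive = meets just one of the two conditions; inactive = meets neither condition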
NIH3T3 tox: NIH/3T3 (mouse) viability loss; shares compounds with T cruzi growth-1; NIH/3T3 viability, CellTiter-Glo ATP luminescence, 90 h; cytotoxicity (signal decrease), % at 8.35 µM; 14% of 5,600 active;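 active = mean signal decrease across replicates above about 35% based on untreated-well scatter, with enough replicates individually passing, limit read from the data; inconclusive = no rule stated though some were filed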
3T3 cytotox 2: cytotoxicity in mouse NIH/3T3 fibroblasts. shares compounds with T cruzi growth-1. NIH/3T3 viability, CellTiter-Glo ATP luminescence, 90 h. inhibition, % at 24.9 µM. 56% of 5,600 active;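 active = mean loss of cell viability signal at or above a set limit, and enough replicates individually reaching it; inconclusive = meets only the mean limit or only the replicate share; inactive = meets neither condition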
Of the large screens only hits and unclear results are named; the others gave an inactive call (follow-up assays come after a bar, where shown). Shown is part of a subset that was picked to be rich in hits.

COCC#Cc1ccc2c(c1)O[C@@H](CN(C)S(=O)(=O)c1cccc(F)c1)[C@H](C)CN([C@H](C)CO)S2(=O)=O	none
O=C(NO)c1ccc(C(=O)N/N=C/c2ccc3ccccc3c2O)cc1	none (no result: T cruzi growth-1, KDM4C inh)
COc1ccccc1NC(=O)CSc1nnc(-c2cccc3ccccc23)n1-c1ccccc1	none (no result: T cruzi growth-1, KDM4C inh)
OC[C@H]1[C@@H](c2ccc(-c3cccc(F)c3)cc2)[C@@H]2CN(Cc3cncnc3)CCCCN12	none (no result: IDH1 R132H inh)
O=C(C[C@H]1CC[C@@H]2[C@H](COC[C@H](O)CN2S(=O)(=O)c2cccc(F)c2)O1)Nc1ccc(-c2ccccc2)cc1	T cruzi growth-1 101 (no result: IDH1 R132H inh) | T cruzi growth-2 98 | T cruzi growth-3 inactive | NIH3T3 tox 44 | 3T3 cytotox 2 104
Cc1ccc(S(=O)(=O)N(C)C[C@H]2OCCCC[C@@H](C)Oc3ccc(NC(=O)Nc4ccc(F)cc4)cc3C(=O)N([C@H](C)CO)C[C@H]2C)cc1	none (no result: IDH1 R132H inh, T cruzi growth-1)
COc1ccc(-c2nc(C#N)c(NCCN3CCOCC3)o2)cc1	none (no result: T cruzi growth-1, KDM4C inh)
C[C@H]1CN([C@@H](C)CO)C(=O)c2cc(NC(=O)Nc3cccc4ccccc34)ccc2O[C@H]1CN(C)Cc1ccc(-c2ccccc2)cc1	none
CNC[C@@H]1OCCCC[C@@H](C)Oc2ccc(NC(=O)NC3CCCCC3)cc2C(=O)N([C@H](C)CO)C[C@H]1C	none
CO[C@H](CN(C)S(=O)(=O)c1cccc(Cl)c1)[C@H](C)CN([C@H](C)CO)S(=O)(=O)c1cccc(Cl)c1	T cruzi growth-1 101.0 | T cruzi growth-2 113.3 | T cruzi growth-3 inactive | NIH3T3 tox inconclusive | 3T3 cytotox 2 60.0
CC(=O)N(C)C[C@@H]1Oc2cc(C#Cc3ccccn3)ccc2S(=O)(=O)N([C@H](C)CO)C[C@@H]1C	none
Cn1cnc(S(=O)(=O)N2CCCCN3[C@@H](CO)[C@H](c4ccc(-c5ccccc5)cc4)[C@@H]3C2)c1	T cruzi growth-1 100 (no result: IDH1 R132H inh) | T cruzi growth-2 inactive | T cruzi growth-3 inactive | NIH3T3 tox inactive | 3T3 cytotox 2 33
Cc1ccc(S(=O)(=O)Nc2ccc3c(c2)C(=O)N([C@H](C)CO)C[C@H](C)[C@H](CN(C)S(=O)(=O)c2ccc(C)cc2)OCCCC[C@H](C)O3)cc1	T cruzi growth-1 inconclusive | T cruzi growth-2 105 | T cruzi growth-3 107 | NIH3T3 tox inactive | 3T3 cytotox 2 inactive
C[C@@H]1CCCCO[C@@H](CN(C)S(=O)(=O)c2cccs2)[C@H](C)CN([C@@H](C)CO)C(=O)c2cc(NS(=O)(=O)c3ccc(Cl)cc3)ccc2O1	T cruzi growth-1 96 | T cruzi growth-2 98 | T cruzi growth-3 inactive | NIH3T3 tox inactive | 3T3 cytotox 2 inactive
O=C(CN1CCOCC1)N1CCCCN2[C@H](C1)[C@H](c1ccc(-c3ccccc3)cc1)[C@@H]2CO	none (no result: IDH1 R132H inh)
Cc1noc(C)c1NC(=O)N1C[C@H](O)COC[C@H]2O[C@@H](CC(=O)NCC3CC3)CC[C@@H]21	none (no result: IDH1 R132H inh)
COCC#Cc1ccc2c(c1)O[C@H](CN(C)Cc1cncnc1)[C@@H](C)CN([C@@H](C)CO)S2(=O)=O	none
O=C(Cn1cnc2scc(-c3cccc([N+](=O)[O-])c3)c2c1=O)Nc1ccc(F)c(Cl)c1	none (no result: T cruzi growth-1, KDM4C inh)
C/C(=C\CC[C@@H](C)[C@H]1CC(OC2OCC(O)C(O)C2O)[C@@]2(C)C3CC[C@H]4C(C)(C)[C@@H](O[C@@H]5OC(CO)C(O)C(O)C5OC5OC(CO)C(O)C(O)C5O)CC[C@@]45C[C@@]35CC(O)[C@]12C)C(=O)OC1OC(CO)C(O)C(O)C1O (stereo partly specified)	none (no result: T cruzi growth-1, KDM4C inh)
C[C@H]1CN([C@@H](C)CO)C(=O)c2cc(NC(=O)Nc3ccc(C(F)(F)F)cc3)ccc2O[C@@H]1CN(C)Cc1ccc(-c2ccccc2)cc1	T cruzi growth-1 112.6 (no result: IDH1 R132H inh) | T cruzi growth-2 108.0 | T cruzi growth-3 inactive | NIH3T3 tox inactive | 3T3 cytotox 2 104.1
COc1ccc(NC(=O)N(C)C[C@@H]2Oc3ccc(NC(=O)CCC(F)(F)F)cc3C(=O)N([C@H](C)CO)C[C@H]2C)cc1	T cruzi growth-1 101.2 | T cruzi growth-2 inactive | T cruzi growth-3 inactive | NIH3T3 tox inactive | 3T3 cytotox 2 inactive
CN1c2ccc(-c3cccc(C#N)c3)cc2[C@H]2[C@H](CCN2C(=O)CN2CCOCC2)[C@H]1CO	T cruzi growth-1 inconclusive (no result: IDH1 R132H inh) | T cruzi growth-2 108 | T cruzi growth-3 inactive | NIH3T3 tox inactive | 3T3 cytotox 2 inactive
COc1ccc(S(=O)(=O)Nc2ccc3c(c2)CC(=O)N([C@H](C)CO)C[C@@H](C)[C@@H](CN(C)Cc2ccccc2)O3)cc1	none
C[C@H]1CN([C@@H](C)CO)C(=O)c2cc(NC(=O)Nc3cccc4ccccc34)ccc2O[C@H]1CN(C)Cc1ccccc1	none
CCCNC(=O)N1[C@H](C#N)[C@@H](c2ccc(C#Cc3cccc(F)c3)cc2)[C@@H]1CO	T cruzi growth-1 100 (no result: IDH1 R132H inh) | T cruzi growth-2 102 | T cruzi growth-3 inactive | NIH3T3 tox inactive | 3T3 cytotox 2 inactive
COc1ccc(-c2nc3ccccc3s2)cc1NC(=O)COc1cc(C)ccc1C(C)C	none (no result: T cruzi growth-1, KDM4C inh)
C[C@@H]1CCCCO[C@@H](CN(C)C(=O)Nc2cccc3ccccc23)[C@@H](C)CN([C@H](C)CO)C(=O)c2cc(NC(=O)Nc3cccc4ccccc34)ccc2O1	none
CCN1[C@H](C(=O)N(C)C)[C@@H](CO)[C@@H]2Cn3c(ccc(C4=CCCCC4)c3=O)[C@@H]21	none (no result: IDH1 R132H inh)
C[C@H]1CCCCO[C@@H](CN(C)CC2CC2)[C@@H](C)CN([C@@H](C)CO)C(=O)c2cc(NC(=O)Nc3ccc(F)cc3)ccc2O1	none (no result: IDH1 R132H inh)
CNC[C@@H]1OCCCC[C@H](C)Oc2ccc(NC(=O)Cc3ccccc3)cc2C(=O)N([C@@H](C)CO)C[C@@H]1C	T cruzi growth-1 99 | T cruzi growth-2 inactive | T cruzi growth-3 inactive | NIH3T3 tox inactive | 3T3 cytotox 2 inactive
C[C@H]1CCCCO[C@H](CN(C)C(=O)Nc2ccc(C(F)(F)F)cc2)[C@@H](C)CN([C@@H](C)CO)C(=O)c2cc(NC(=O)c3ccccc3)ccc2O1	none (no result: IDH1 R132H inh)
COCC(=O)Nc1ccc2c(c1)[C@H]1C[C@H](CC(=O)NCc3ccc(-c4ccccc4)cc3)O[C@@H](CO)[C@H]1O2	none
CS(=O)(=O)N(CC(=O)Nc1ccc(F)c(F)c1)c1ccccc1Br	none (no result: T cruzi growth-1, KDM4C inh)
COc1ccc(C#Cc2ccc([C@H]3[C@@H](CO)N4CCCCN(S(=O)(=O)c5ccccc5)C[C@@H]34)cc2)cc1	T cruzi growth-1 103 (no result: IDH1 R132H inh) | T cruzi growth-2 103 | T cruzi growth-3 inactive | NIH3T3 tox inactive | 3T3 cytotox 2 inactive
O=C(COc1ccccc1)Nc1ccc2oc(-c3cccc(Cl)c3Cl)nc2c1	none (no result: T cruzi growth-1, KDM4C inh)
COc1ccc(Cn2c(C)cc(O)cc2=O)cc1OC	none (no result: T cruzi growth-1, KDM4C inh)
CC(C)CC#Cc1ccc2c(c1)O[C@@H](CN(C)S(=O)(=O)c1ccc(F)cc1)[C@@H](C)CN([C@H](C)CO)S2(=O)=O	none (no result: T cruzi growth-1)
